These results are taken from ChEMBL document CHEMBL1141510, “Synthesis and antioxidant activities of 3,5-dialkoxy-4-hydroxycinnamamides” (Bioorg Med Chem Lett, 2008).

The structures appear in SMILES notation.

The IC50 is the point on the concentration scale where inhibition reaches its midpoint.

For one assay, the system named is Brain. The experiment in a line: Inhibition of lipid peroxidation in Sprague-Dawley rat brain after 30 mins by TBARS assay. The class given is functional, tissue-based. To be noted: 0.5 h. Summed up:
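Brain from male Sprague–Dawley rats (about 10 weeks old) homogenized in ice-cold 10 mM Tris–HCl, pH 7.4, and spun 10 min at 1000g; the supernatant was used. TBARS read at 532 nm against a 1,1,3,3-tetraethoxypropane external standard.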

Assay [1] has as its system Radical scavenging activity. As to the kind of experiment: Antioxidant activity assessed as DPPH radical scavenging activity. The class given is functional. Summed up:
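Sample in ethanol added 1:9 to 0.15 mM DPPH radical in ethanol. Test compound solutions ranged 3–1000 µg/ml. Ethanol alone served as control. Reaction ran 10 min at 25 °C, then absorbance was read at 517 nm. Scavenging expressed as percent loss relative to control absorbance. EC50 taken as the concentration giving 50% loss of DPPH radical.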

The nature of assay [2]: Antioxidant activity assessed as ABTS radical scavenging activity. The class given is functional.
A short description of assay [3]: Antioxidant activity assessed as ABTS radical scavenging activity at 150 uM. The class given is functional.
Assay [4] deals with Radical scavenging activity. The experiment in a line: Antioxidant activity assessed as DPPH radical scavenging activity at 300 uM. The format is functional. (The DPPH test is a chemical assay of radical scavenging.)

Take `CCCCOc1cc(/C=C/C(=O)O)cc(OCCCC)c1O`: the 50% inhibitory concentration (IC50) in the assay on Brain worked out at 3.68 µM.
Turning to `COc1cc(/C=C/C(=O)NCc2cc(C(C)(C)C)c(O)c(C(C)(C)C)c2)cc(OC)c1O`, the concentration for half-maximal inhibition (IC50) in the assay with Brain was 1.46 µM; in assay [1], 80.3 µM; in assay [2], 11.3 µM.
With `COc1cc(CNC(=O)CCCc2ccc(C)c(C)c2)ccc1O`, in the assay on Brain, the IC50 is 57.2 µM.
Regarding `CCCCOc1cc(/C=C/C(=O)NCCc2cc(C(C)(C)C)c(O)c(C(C)(C)C)c2)cc(OCCCC)c1O`, 0.41 µM corresponded to half-maximal inhibition in the assay with Brain (IC50).
Take `CCCCCCOc1cc(/C=C/C(=O)NCCc2cc(C(C)(C)C)c(O)c(C(C)(C)C)c2)cc(OCCCCCC)c1O`: the half-inhibitory concentration (IC50) in the assay on Brain stood at 2.74 µM; in assay [1] it was 75.6 µM; in assay [2], 27.4 µM.
Turning to `CCCOc1cc(/C=C/C(=O)NCCc2cc(C(C)(C)C)c(O)c(C(C)(C)C)c2)cc(OCCC)c1O`, the figures for the IC50 (in the assay on Brain; in assay [1]) were 0.26 µM and 114 µM, respectively. In assay [3], the Activity came out at 37%.
The corresponding values for `CCCOc1cc(/C=C/C(=O)NCc2cc(C(C)(C)C)c(O)c(C(C)(C)C)c2)cc(OCCC)c1O` are 0.27 µM, 73 µM and 24%.
Consider `CCC(CC)Oc1cc(/C=C/C(=O)O)cc(OC(CC)CC)c1O`, for which, in the assay on Brain, the IC50 is 2.21 µM.
Consider `CCCCCCOc1cc(/C=C/C(=O)NCCCc2ccc(C)c(C)c2)cc(OCCCCCC)c1O`, for which the figures for the IC50 (in the assay on Brain; in assay [1]; in assay [2]) were 0.29 µM, 77.7 µM and 28.5 µM, respectively.
Consider `CCCC(C)Oc1cc(/C=C/C(=O)NCCc2cc(C(C)(C)C)c(O)c(C(C)(C)C)c2)cc(OC(C)CCC)c1O` (centres undefined), for which the half-inhibitory concentration (IC50) is 0.36 µM in the assay with Brain and 85.1 µM in assay [1]. In addition, the Activity in assay [3] came out at 64%.
As for `COc1cc(CC(=O)NCCCc2ccc(C)c(C)c2)ccc1O`, the IC50 with Brain came out at 25.9 µM.
As to `CCCCCCOc1cc(/C=C/C(=O)O)cc(OCCCCCC)c1O`, in the assay with Brain, it took 2.24 µM to reach half-maximal inhibition (IC50).
For the molecule `COc1cc(/C=C/C(=O)NCCc2cc(C(C)(C)C)c(O)c(C(C)(C)C)c2)cc(OC)c1O`, the IC50 was determined as 0.69 µM in the assay with Brain, 69 µM in assay [1] and 15.6 µM in assay [2].
In the case of `CCCCOc1cc(/C=C/C(=O)NCc2cc(C(C)(C)C)c(O)c(C(C)(C)C)c2)cc(OCCCC)c1O`, the values for the IC50 (with Brain; in assay [1]) were 0.42 µM and 177 µM, respectively. The Activity in assay [3] was 57%.
Take `CCCC(C)Oc1cc(/C=C/C(=O)NCc2cc(C(C)(C)C)c(O)c(C(C)(C)C)c2)cc(OC(C)CCC)c1O` (centres undefined): the figures for the IC50 (in the assay with Brain; in assay [1]) were 0.57 µM and 66.6 µM, respectively. The Activity in assay [3] was 47%.
On to `CCC(CC)Oc1cc(/C=C/C(=O)NCc2cc(C(C)(C)C)c(O)c(C(C)(C)C)c2)cc(OC(CC)CC)c1O`, for which the half-maximal inhibitory concentration (IC50) with Brain came to 0.82 µM; in assay [1], 67.7 µM. Moreover, the Activity in assay [3] was 44%.
In the case of `CCCC(C)Oc1cc(/C=C/C(=O)NCCCc2ccc(C)c(C)c2)cc(OC(C)CCC)c1O` (centres undefined), the 50% inhibitory concentration (IC50) with Brain was determined as 1.33 µM; in assay [1], 68.4 µM; in assay [2], 26.3 µM.
`CCC(CC)Oc1cc(/C=C/C(=O)NCCCc2ccc(C)c(C)c2)cc(OC(CC)CC)c1O`: the results for the concentration for half-maximal inhibition (IC50) (in the assay on Brain; in assay [1]) were 1.73 µM and 84.4 µM, respectively. The Activity in assay [3] is 49%.
In the case of `COc1cc(/C=C/C(=O)O)cc(OC)c1O` [SINAPINATE], the 50% inhibitory concentration (IC50) in the assay with Brain is 4.77 µM.
As to `CCCC(C)Oc1cc(/C=C/C(=O)O)cc(OC(C)CCC)c1O` (centres undefined), in the assay with Brain, the concentration for half-maximal inhibition (IC50) was 4.84 µM.
`CCC(CC)Oc1cc(/C=C/C(=O)NCCc2cc(C(C)(C)C)c(O)c(C(C)(C)C)c2)cc(OC(CC)CC)c1O` gave a half-maximal inhibitory concentration (IC50) with Brain of 0.44 µM. Also, the Activity in assay [4] was determined as 55%.
On to `CCCCCCOc1cc(/C=C/C(=O)NCc2cc(C(C)(C)C)c(O)c(C(C)(C)C)c2)cc(OCCCCCC)c1O`, for which the IC50 in the assay with Brain is 3.52 µM; in assay [2], 23.2 µM. Moreover, in assay [4], the Activity came out at 75%.
